How the values were obtained:
Sapajus apella = experiment: Iron clearing efficiency in bile duct cannulated Cebus apella assessed as clearance of iron in bile at 75 umol/kg, po measured at 3 hrs intervals for up to 48 hrs relative to control; type: functional
[1] = Performance ratio, ratio of iron clearing efficiency in […] at 75 umol/kg, po to iron clearing efficiency in bile duct cannulated Sprague-Dawley rat at 300 umol/kg, po; type: functional
Method in brief: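 Performance ratio = mean ICE in iron-overloaded Cebus apella (75 µmol/kg) divided by mean ICE in bile duct-cannulated rats (300 µmol/kg), by the same route.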

Rattus norvegicus [2] = experiment: Drug metabolism in Sprague-Dawley rat plasma assessed as parent compound and metabolite level at 300 umol/kg, sc after 4 hrs by HPLC analysis; type: ADME, organism-based; settings: in vivo
Method in brief: (§1)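 Rats (male Sprague-Dawley, 250–350 g) were dosed sc once with the monosodium salt, 300 µmol/kg, three animals per time point up to 8 h. Plasma came from citrated cardiac blood; liver was frozen after CO2 euthanasia. Parent and metabolites were quantified by HPLC with UV at 310 nm against linear calibration curves (detection limit 0.25 µM, linear 1–1000 µM). Data are means.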

Rattus norvegicus [3] = experiment: Drug metabolism in Sprague-Dawley rat plasma assessed as parent compound and metabolite level at 300 umol/kg, sc after 8 hrs by HPLC analysis; type: ADME, organism-based; settings: in vivo, read-out: Drug metabolism; method in brief: as §1
Rattus norvegicus [4] = experiment: Drug metabolism in Sprague-Dawley rat liver assessed as (S)-4'-(5-carboxypentyloxy)-DADFT level at 300 umol/kg, sc after 0.5 to 1 hrs by HPLC analysis; type: ADME, organism-based; settings: in vivo
Method in brief: (§2)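 Single sc injection in male Sprague-Dawley rats (250–350 g) of the monosodium salt at 300 µmol/kg, n=3 per time point, killed by CO2 at 0.5–8 h. Plasma came from citrated cardiac blood; organs were frozen. Homogenates were made 1:3 in 0.5 N HClO4, given a methanol rinse, held 30 min at −20 °C, centrifuged, diluted in pH 3.0 phosphate/CH3CN and filtered. RP-amide HPLC, UV 310 nm; values are means, nmol/g wet weight or µM.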

Rattus norvegicus [5] = experiment: Drug metabolism in Sprague-Dawley rat liver assessed as parent compound and metabolite level at 300 umol/kg, sc after 8 hrs by HPLC analysis; type: ADME, organism-based; settings: in vivo; method in brief: as §1
Rattus norvegicus [6] = experiment: Drug metabolism in Sprague-Dawley rat liver assessed as parent compound and (S)-4'-(3-carboxypropyloxy)-DADFT level at 300 umol/kg, sc after 8 hrs by HPLC analysis; type: ADME, organism-based; settings: in vivo; method in brief: as §2
Rattus norvegicus [7] = experiment: Drug metabolism in Sprague-Dawley rat plasma assessed as (S)-4'-(carboxymethoxy)-DADFT level at 300 umol/kg, sc after 8 hrs by HPLC analysis; type: ADME, organism-based; settings: in vivo; method in brief: as §2
Rattus norvegicus [8] = experiment: Drug metabolism in Sprague-Dawley rat kidney assessed as (S)-4'-(5-carboxypentyloxy)-DADFT level at 300 umol/kg, sc after 0.5 to 1 hrs by HPLC analysis; type: ADME, organism-based; settings: in vivo; method in brief: as §2
Rattus norvegicus [9] = experiment: Drug metabolism in Sprague-Dawley rat kidney assessed as (S)-4'-(3-carboxypropyloxy)-DADFT level at 300 umol/kg, sc after 0.5 to 1 hrs by HPLC analysis; type: ADME, organism-based; settings: in vivo; method in brief: as §2
Rattus norvegicus [10] = experiment: Drug metabolism in Sprague-Dawley rat kidney assessed as (S)-4'-(3-carboxypropyloxy)-DADFT level at 300 umol/kg, sc after 8 hrs by HPLC analysis; type: ADME, organism-based; settings: in vivo; method in brief: as §2
Rattus norvegicus [11] = experiment: Drug metabolism in Sprague-Dawley rat kidney assessed as (S)-4'-(carboxymethoxy)-DADFT level at 300 umol/kg, sc after 0.5 hrs by HPLC analysis; type: ADME, organism-based; settings: in vivo; method in brief: as §2
Rattus norvegicus [12] = experiment: Drug metabolism in Sprague-Dawley rat kidney assessed as (S)-4'-(carboxymethoxy)-DADFT level at 300 umol/kg, sc after 1 hr by HPLC analysis; type: ADME, organism-based; settings: in vivo; method in brief: as §2
Rattus norvegicus [13] = experiment: Drug metabolism in Sprague-Dawley rat kidney assessed as (S)-4'-(carboxymethoxy)-DADFT level at 300 umol/kg, sc after 2 hrs by HPLC analysis; type: ADME, organism-based; settings: in vivo; method in brief: as §2
Rattus norvegicus [14] = experiment: Drug metabolism in Sprague-Dawley rat kidney assessed as (S)-4'-(carboxymethoxy)-DADFT level at 300 umol/kg, sc after 8 hrs by HPLC analysis; type: ADME, organism-based; settings: in vivo; method in brief: as §2
Rattus norvegicus [15] = experiment: Drug metabolism in Sprague-Dawley rat heart assessed as parent compound level at 300 umol/kg, sc after 0.5 hrs by HPLC analysis; type: ADME, organism-based; settings: in vivo; method in brief: as §2
Rattus norvegicus [16] = experiment: Drug metabolism in Sprague-Dawley rat heart assessed as (S)-4'-(5-carboxypentyloxy)-DADFT level at 300 umol/kg, sc up to 8 hrs by HPLC analysis; type: ADME, organism-based; settings: in vivo; method in brief: as §2
Rattus norvegicus [17] = experiment: Drug metabolism in Sprague-Dawley rat heart assessed as (S)-4'-(3-carboxypropyloxy)-DADFT level at 300 umol/kg, sc after 0.5 to 1 hrs by HPLC analysis; type: ADME, organism-based; settings: in vivo; method in brief: as §2
Rattus norvegicus [18] = experiment: Drug metabolism in Sprague-Dawley rat heart assessed as (S)-4'-(carboxymethoxy)-DADFT level at 300 umol/kg, sc after 0.5 hrs by HPLC analysis; type: ADME, organism-based; settings: in vivo; method in brief: as §2
Rattus norvegicus [19] = experiment: Drug metabolism in Sprague-Dawley rat heart assessed as (S)-4'-(carboxymethoxy)-DADFT level at 300 umol/kg, sc after 1 hr by HPLC analysis; type: ADME, organism-based; settings: in vivo; method in brief: as §2
Rattus norvegicus [20] = experiment: Drug metabolism in Sprague-Dawley rat heart assessed as (S)-4'-(carboxymethoxy)-DADFT level at 300 umol/kg, sc after 2 to 8 hrs by HPLC analysis; type: ADME, organism-based; settings: in vivo; method in brief: as §2
Rattus norvegicus [21] = experiment: Drug metabolism in Sprague-Dawley rat pancreas assessed as parent compound level at 300 umol/kg, sc after 0.5 hrs by HPLC analysis; type: ADME, organism-based; settings: in vivo; method in brief: as §2
Rattus norvegicus [22] = experiment: Drug metabolism in Sprague-Dawley rat pancreas assessed as (S)-4'-(5-carboxypentyloxy)-DADFT level at 300 umol/kg, sc after 0.5 to 8 hrs by HPLC analysis; type: ADME, organism-based; settings: in vivo; method in brief: as §2
Rattus norvegicus [23] = experiment: Drug metabolism in Sprague-Dawley rat pancreas assessed as (S)-4'-(3-carboxypropyloxy)-DADFT level at 300 umol/kg, sc after 0.5 hrs by HPLC analysis; type: ADME, organism-based; settings: in vivo; method in brief: as §2
Rattus norvegicus [24] = experiment: Drug metabolism in Sprague-Dawley rat pancreas assessed as (S)-4'-(3-carboxypropyloxy)-DADFT level at 300 umol/kg, sc after 1 hr by HPLC analysis; type: ADME, organism-based; settings: in vivo; method in brief: as §2
Rattus norvegicus [25] = experiment: Drug metabolism in Sprague-Dawley rat pancreas assessed as (S)-4'-(5-carboxypentyloxy)-DADFT level at 300 umol/kg, sc after 4 to 8 hrs by HPLC analysis; type: ADME, organism-based; settings: in vivo; method in brief: as §2
Rattus norvegicus [26] = experiment: Drug metabolism in Sprague-Dawley rat pancreas assessed as (S)-4'-(3-carboxypropyloxy)-DADFT level at 300 umol/kg, sc after 4 to 8 hrs by HPLC analysis; type: ADME, organism-based; settings: in vivo; method in brief: as §2
Rattus norvegicus [27] = experiment: Drug metabolism in Sprague-Dawley rat pancreas assessed as (S)-4'-(carboxymethoxy)-DADFT level at 300 umol/kg, sc after 4 to 8 hrs by HPLC analysis; type: ADME, organism-based; settings: in vivo; method in brief: as §2
Rattus norvegicus [28] = experiment: Toxicity in Sprague-Dawley rat assessed as mortality at 384 umol/kg, po qd for 10 days; type: organism-based; settings: in vivo, 240 h
Method in brief: (§3)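 Male Sprague-Dawley rats (n=5, 375–400 g) with normal iron stores, housed singly in metabolic cages and weighed daily. Drug given po by gavage as monosodium salt once daily for 10 days, dosed in the morning after overnight fast; fed ~3 h post-drug. Euthanized day 11; CBC, serum chemistries and 25 tissues/rat for outside histopathology; age-matched untreated controls.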

Rattus norvegicus [29] = experiment: Toxicity in Sprague-Dawley rat assessed as BUN level in blood at 384 umol/kg, po qd for 10 days; type: organism-based; settings: in vivo, 240 h
Method in brief: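 Male Sprague-Dawley rats (n=5, 375–400 g) with normal iron stores were housed in metabolic cages. Drug was given po as the monosodium salt, once daily for 10 days at 384 µmol/kg/day. Rats were fasted overnight, dosed in the morning, and fed about 3 h post-drug. They were euthanized on day 11, and blood was taken for serum chemistry including BUN. Age-matched untreated rats served as controls.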

Rattus norvegicus [30] = experiment: Toxicity in Sprague-Dawley rat assessed as histopathology at 384 umol/kg, po qd for 10 days; type: organism-based; settings: in vivo, 240 h; method in brief: as §3
Rattus norvegicus [31] = experiment: Iron clearing efficiency in bile duct cannulated Sprague-Dawley rat assessed as clearance of iron in urine at 300 umol/kg, po measured at 3 hrs intervals for up to 48 hrs relative to control; type: functional
Rattus norvegicus [32] = experiment: Iron clearing efficiency in bile duct cannulated Sprague-Dawley rat assessed as clearance of iron in bile at 300 umol/kg, po measured at 3 hrs intervals for up to 48 hrs relative to control; type: functional
Method in brief: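 Non-iron-overloaded male Sprague-Dawley rats (400–450 g) with cannulated bile ducts received 300 µmol/kg po or sc. […] Bile was sampled every 3 h for up to 48 h and urine at 24 h intervals. ICE = (treated minus control iron excretion) / theoretical output (2:1 ligand:Fe) × 100 over 48 h. Mean ± SEM.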

With `C[C@]1(C(=O)O)CSC(c2ccc(OCCCCCCO)cc2O)=N1` the Activity (Sapajus apella) was 90%, the Ratio [1] was 2.2 and the Drug metabolism (Rattus norvegicus [2]) was “Not Active”. The concentration (Rattus norvegicus [3]) was 23 µM, the Drug metabolism (Rattus norvegicus [4]) was “metabolite_detected” and the Drug metabolism (Rattus norvegicus [5]) was “metabolite_detected”. For the same compound, the Drug metabolism (Rattus norvegicus [6]) was “metabolite_notdetected”, the Drug metabolism (Rattus norvegicus [7]) was “metabolite_detected” and the Drug metabolism (Rattus norvegicus [8]) was “metabolite_detected”. The Drug metabolism (Rattus norvegicus [9]) was 300 nmol/g, the Drug metabolism (Rattus norvegicus [10]) was “metabolite_notdetected” and the Drug metabolism (Rattus norvegicus [11]) was 156 nmol/g. The Drug metabolism (Rattus norvegicus [12]) was 201 nmol/g, the Drug metabolism (Rattus norvegicus [13]) was 161 nmol/g and the Drug metabolism (Rattus norvegicus [14]) was 5 nmol/g. For the same compound, the Drug metabolism (Rattus norvegicus [15]) was 26 nmol/g, the Drug metabolism (Rattus norvegicus [16]) was “metabolite_notdetected” and the Drug metabolism (Rattus norvegicus [17]) was 46 nmol/g. The Drug metabolism (Rattus norvegicus [18]) was 17 nmol/g, the Drug metabolism (Rattus norvegicus [19]) was 23 nmol/g and the Drug metabolism (Rattus norvegicus [20]) was “metabolite_notdetected”. The Drug metabolism (Rattus norvegicus [21]) was < 5 nmol/g, the Drug metabolism (Rattus norvegicus [22]) was “metabolite_notdetected” and the Drug metabolism (Rattus norvegicus [23]) was 19 nmol/g. For the same compound, the Drug metabolism (Rattus norvegicus [24]) was 23 nmol/g, the Drug metabolism (Rattus norvegicus [25]) was “metabolite_notdetected” and the Drug metabolism (Rattus norvegicus [26]) was “metabolite_notdetected”. The Drug metabolism (Rattus norvegicus [27]) was “metabolite_notdetected”, the Activity (Rattus norvegicus [28]) was “Non-toxic” and the Activity (Rattus norvegicus [29]) was 20 mg/dL. The Activity (Rattus norvegicus [30]) was “Non-toxic”, the Activity (Rattus norvegicus [31]) was 4% and the Activity (Rattus norvegicus [32]) was 96%.

From ChEMBL document CHEMBL3608261, “Metabolically programmed iron chelators” (Bioorg Med Chem, 2015)
